PubChem BioAssay
Values without a mark were called inactive. Inconclusive results are not listed. Activity calls are given as the source filed them.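 Rule for the calls, unless noted: active = cell viability at or below a set limit in both duplicate runs, the limit being the all-compound median minus 4 SD (cut at about 23% in these data, passing the limit was not always enough); inconclusive = no clear call, values can overlap the other calls; inactive = the rest.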

Key:
[1] = S. cerevisiae growth inhibition in permissive medium (OD615), pilot counter-assay for S. cerevisiae lifespan shortening project, permissive growth control (AID 705;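 active = growth inhibition above 25% in both replicates, a cutoff set 3 SD above the mean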); conditions: OD615, 24 h, at 10 µM, hits give high values
Outline: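 assay system = Saccharomyces cerevisiae strain carrying genetically modified DeaD replicative-lifespan system | medium = SC raffinose/galactose permissive medium | dosing = 10 µM single dose, 0.25% DMSO | schedule = 24 h compound exposure at 30 °C after 4 h pre-growth | measured by = OD at 615 nm | read-out basis = growth inhibition from lowered OD615 after 24 h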

[2] = S. cerevisiae growth inhibition in restrictive medium, OD615, pilot screen, restrictive growth control, yeast lifespan reduction project (AID 706;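 active = growth inhibition above a set limit, 3 SD over mean compound inhibition, in both replicates, cut at about 43% in these data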;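 note: modified DeaD lifespan yeast strain shifted to restrictive glucose medium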); conditions: OD615, 48 h, at 10 µM, hits give high values
Outline: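 Buffer or medium: CSMM-D glucose medium. Material: genetically modified Saccharomyces cerevisiae, DeaD replicative lifespan assay strain. Times: 48 h compound exposure at 30 °C. Measured by: optical density at 615 nm.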

[3] = doxorubicin toxicity protection in MRP-1 cells – H69AR cells, CellTiter-Glo, duplicate, MRP-1 activator project, pilot screen (AID 807;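 active = viability increase at or above a cutoff of the median across tested compounds plus 3 SD, cut at about 8.5% in these data, passing the limit was not always enough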;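 note: compound pretreatment 18-22 h then 72 h combined with doxorubicin; 0% = doxorubicin alone and 100% = vehicle without doxorubicin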); conditions: H69AR viability with doxorubicin, CellTiter-Glo luminescence; at 10 µM; hits give high values
[4] = viability of HCT116 without oncogenic beta-catenin – human colon tumor cells, pilot screen (AID 823); conditions: HCT116 beta-catenin knockout viability, CellTiter-Glo, 60 h; at 10 µM; hits give low values;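 note: 0% = wells killed by 20 µM Hyamine and 100% = untreated DMSO cell wells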
[5] = viability of PTEN-null HCT116 cells – cell-based, HCT116 clonal line, CellTiter-Glo, pilot screen (AID 824;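 active = viability at or below 27.92% in each of two runs, the all-compound median minus 4 SD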;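 note: 0% = 20 µM Hyamine control and 100% = vehicle cell control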); conditions: HCT116 PTEN-deleted viability, 60 h, at 10 µM, hits give low values
[6] = RAM pathway blockade in budding yeast – dse1pr::URA3 reporter, 5-FOA selection, pilot screen (AID 869;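 active = inhibition over a set limit, the all-compound mean plus 3 SD, in both replicate runs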;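 note: 0% = DMSO wells with no growth and 100% = 10 µM 1-NA-PP1 with full growth; RAM network block rescues cells from 5-FOA so hits raise OD615 growth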); conditions: S. cerevisiae dse1pr::URA3 5-FOA growth, OD615, 2 d; at 10 µM; hits give high values; strain carries analog-sensitive mutant Cbk1 kinase
[7] = RAM signaling pathway blockade in yeast – S. cerevisiae, Pdr1DBD-CYC8 efflux-inhibited sensitized strain, primary screen (AID 1298;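 active = RAM network inhibition above 8.4% in each of two replicates, 3 SD over the compound average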;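 note: 0% = DMSO untreated cells without growth and 100% = 10 µM 1-NA-PP1 full growth; higher means more yeast growth rescued from 5-FOA killing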); conditions: S. cerevisiae cbk1-as DSE1-URA3 strain, 5-FOA growth OD615, 2 d; at 50 µM; hits give high values

SMILES	growth inhibition [1]	growth inhibition [2]	viability increase [3]	viability [4]	viability [5]	inhibition [6]	RAM network inhibition [7]
COc1cccc2c(=O)n(CC(=O)NC3CCCCC3)ccc12	0.435%	-6.59%	-1.27%	103%	90.3%	1.58%	4.45%
O=C(O)CCC(=O)N1CCc2cc(S(=O)(=O)N3CCN(c4ccc(F)cc4)CC3)ccc21	-4.08%	6.97%	-1.31%	97.4%	99%	1.94%	4.17%
CC(c1ccc(Br)cc1)N1CC23C=CC(O2)C(C(=O)O)C3C1=O (stereo unspecified)	0.305%	6.24%	-0.16%	102%	99.7%	1.27%	-1.25%
CN(Cc1ccccc1)C(=O)COC(=O)c1ccc2c(c1)OCO2	-6.52%	-18.6%	0.42%	101%	104%	0.11%	0.88%
Cc1ccc2c(c1)N(CCCC(=O)NCc1cccnc1)C(=O)CO2	-13.3%	-16.3%	0.96%	95.6%	99.1%	-0.1%	0.98%
CCOC(=O)c1c(CN2CCCCC2)n(C)c2ccc(OC)c(S(=O)(=O)c3ccccc3)c12	-6.81%	-19.7%	-3.9%	96.3%	92.4%	0.105%	3.27%
O=C(CSc1nc2ccccc2o1)NCc1ccco1	-11.6%	-16%	-3.53%	102%	98%	0.97%	5.5%
CC1(C(=O)NCc2cccnc2)CCC(=O)N1Cc1cccs1 (stereo unspecified)	-2.29%	-1.24%	0.38%	108%	102%	0%	3.95%
COc1ccc(OCC(=O)NC2CC(C)(C)NC(C)(C)C2)cc1	4.15%	2.14%	1.31%	103%	105%	-0.405%	3.43%
Cc1nccn1-c1c2c(c(C#N)c3nc4ccccc4n13)CCC2	-8.38%	-2.89%	-2.34%	97.3%	93.1%	2.08%	2.4%
CCSc1sccc1C1C(C#N)=C(N)N(c2cccnc2)C2=C1C(=O)CC(C)(C)C2 (stereo unspecified)	-14.3%	-6.69%	-6.56%	92.1%	93.2%	0.9%	12.4%
CN(C)CCNc1nc2c(c(=O)[nH]c(=O)n2C)n1CCCc1ccccc1	-14.9%	4.34%	-1.16%	93.1%	93.9%	2.04%	0.47%
CCCN(CCC)S(=O)(=O)c1ccc(C(=O)N2CCC(=O)c3ccccc32)cc1	-0.75%	1.45%	-5.63%	81.2%	89.7%	2.23%	0.93%
COc1ccc(C(=O)c2cnc(C(C)C)n2C)cc1	-3.74%	-9.59%	2.12%	98.2%	90.2%	1.88%	4.97%
CCc1cc(=O)oc2cc(C)cc(O)c12	-16.6%	-7.76%	-1.72%	95.3%	99.8%	0.2%	1.99%
Cn1c2c(c3ccccc31)CC/C2=N\O	1.57%	18.9%	-0.84%	100%	99%	1%	1.01%
CCOC(=O)c1c(NC(=O)CN2CCCCC2)sc2c1CCCC2O (stereo unspecified)	-10.4%	-0.48%	-4.26%	70.3%	65.2%	-0.195%	4.1%

SMILES	growth inhibition [1]	growth inhibition [2]	viability increase [3]	viability [4]	viability [5]	inhibition [6]	RAM network inhibition [7]
O=C(Cn1cc2c(n1)CCCCC2)NC1CCN(Cc2ccccc2)CC1	-6.81%	2.45%	-1.57%	86.5%	83.4%	2.21%	7.63%
CC1CN(c2ncnc3c2cnn3-c2ccc(Cl)cc2)CC(C)O1 (stereo unspecified)	-3.73%	-8.06%	3.8%	100%	88.4%	1.4%	3.95%
Cc1cccc(-n2ncc3c(N(C)Cc4ccccc4)ncnc32)c1	-2.16%	-0.895%	5.35%	109%	88.7%	0.7%	4.33%
O=c1cc(O)sc2ccccc12	-4.72%	-8.78%	-2.09%	96.4%	94.4%	0.79%	-0.87%
CCOC(=O)c1cc(-c2ccc(C)o2)nn1CCC#N	-6.98%	4.24%	0.21%	101%	102%	0.86%	3.69%
Cn1c(Cn2c(=O)sc3ccccc32)nnc1SCC(=O)NCc1ccccc1Cl	-7.92%	-13.9%	-1.32%	100%	103%	0.62%	3.96%
CC(CCc1ccccc1)NC(=O)CSc1nnnn1C (stereo unspecified)	-6.04%	-18.6%	-1.52%	101%	101%	1.61%	4.5%
CN1CCN(Cc2nc3c(c(=O)n(C)c(=O)n3C)n2CCc2ccccc2)CC1	-8.96%	-4.14%	-1.67%	92.8%	103%	0.895%	2.53%
COc1ccc(Cl)cc1C(=O)Nc1cc(=O)n(C)c(=O)n1C	-16.1%	-29.6%	-1.06%	102%	99.1%	1.71%	2.2%
CCOC(=O)N1CCN(C(=O)C2CC(c3ccc(F)cc3)=NO2)CC1 (stereo unspecified)	-5.22%	-10.9%	1.33%	104%	108%	0.815%	2.2%
c1ccc(-c2csc3nnc(SCc4ccc5c(c4)OCO5)n23)cc1	22.1%	64.5% (active)	-2.01%	93.2%	82.7%	0.87%	3.09%
Cc1ccccc1CN1CCNC(=O)C1CC(=O)O (stereo unspecified)	-13.2%	-14.1%	-3.29%	105%	96.2%	2.04%	-0.64%
CCCSc1n[nH]c(NC(C)=O)n1	-9.97%	7.95%	-0.65%	98.6%	101%	2.27%	2.41%
Cc1cc(NC(=O)c2cc(C3CC3)on2)n(-c2ccccc2)n1	-16.2%	-17.8%	-0.45%	101%	99.6%	0.355%	8.58%
O=C(NC1CCCCCC1)C1C2C=CC3(CN(Cc4cccnc4)C(=O)C13)O2 (stereo unspecified)	0.045%	8.75%	0.68%	101%	107%	0.18%	1.44%
Cc1ccc2c(c1)NC(=O)C(CC(=O)NCCCN1CCCCC1C)O2 (stereo unspecified)	6.71%	8.33%	-1.72%	101%	101%	-0.48%	1.25%
